PMC4931877 (The Journal of Pharmacology and Experimental Therapeutics, 2016)

How the values were obtained:
[1] = SAD study plasma pharmacokinetics; format: in vivo, human; details: for Cmax / AUC(0-t) / AUC(0-inf) / half-life: human, plasma, oral; for Cmax: Cmax GM (CV%); for AUC(0-t): AUC0–t GM (CV%); for AUC(0-inf): AUC0–∞ GM (CV%)
In short: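 Young subjects (8 per panel, 3:1 active:placebo) received single oral 10–1200 mg doses as solution or capsule; elderly subjects received 900 mg. Panel 4 was dosed fasted, after a high-fat meal, or 2 h after 40 mg famotidine. Plasma drug was measured by validated LC-MS/MS with noncompartmental analysis.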

[2] = SAD study CSF pharmacokinetics; format: in vivo, human
In short: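 In panel 9, 15 healthy subjects received a single 900-mg dose or placebo (2:1) in the fasted state. CSF was drawn by lumbar cannulation at −1, 0, 2, 4, 6, 8, 12, 15, 18 and 24 h postdose, using polypropylene ware and a pump without a filter. Samples were stored at −80°C, and drug was measured by validated LC-MS/MS.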

[3] = system: CSF Aβ peptides; test: MAD study pharmacodynamic effects on CSF Aβ peptides; format: in vivo, human
[4] = system: plasma Aβ40, Aβ42, and total Aβ; test: MAD study pharmacodynamic effects on plasma Aβ; format: in vivo, human
In short: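 Healthy volunteers were dosed once daily at 50, 100 or 200 mg for up to 28 days. EDTA plasma was stored at −80°C. Aβ40 and Aβ42 were measured by Luminex duplex immunoassay (LLOQ 30 and 3 pg/ml) and total Aβ by MSD (LLOQ 50 pg/ml), in duplicate. Values are % change from baseline, analysed by repeated-measures ANCOVA.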

[5] = biological target: CYP3A4 (Homo sapiens, UniProt P08684); test: Preclinical CYP3A4 time-dependent inhibition, induction and metabolism; format: in vitro ADME
CYP3A4, sequence (P08684 whole entry): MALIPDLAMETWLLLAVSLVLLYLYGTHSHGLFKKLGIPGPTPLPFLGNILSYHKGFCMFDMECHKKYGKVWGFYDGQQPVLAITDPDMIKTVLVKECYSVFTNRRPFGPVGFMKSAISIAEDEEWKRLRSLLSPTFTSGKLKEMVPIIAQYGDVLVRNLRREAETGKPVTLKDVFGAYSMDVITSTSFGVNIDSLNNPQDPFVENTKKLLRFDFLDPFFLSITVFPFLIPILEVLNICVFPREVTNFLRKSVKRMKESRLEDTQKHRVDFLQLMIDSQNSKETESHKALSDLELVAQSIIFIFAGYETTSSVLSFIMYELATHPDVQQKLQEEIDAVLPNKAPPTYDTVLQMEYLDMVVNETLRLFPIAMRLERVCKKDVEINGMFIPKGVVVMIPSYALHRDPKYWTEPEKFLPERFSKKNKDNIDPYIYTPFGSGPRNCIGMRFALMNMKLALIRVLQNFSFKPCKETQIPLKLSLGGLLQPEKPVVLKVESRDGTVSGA

[6] = SAD study safety and tolerability; format: in vivo, human
In short: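 Single-dose subjects, placebo-controlled and double-blind, were assessed by vital signs, physical examination, 12-lead ECG and clinical laboratory tests. AEs were spontaneously reported or elicited, and their onset, duration, intensity, seriousness, relatedness and action taken were recorded. AEs were tabulated by MedDRA 12.1 system organ class and preferred term.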

[7] = system: brain Aβ42; set-up: species or system human; details: single 900-mg dose
[8] = system: CSF Aβ42; test: Indirect-response simulation of CSF Aβ42 lowering from MAD exposure-response; set-up: species or system human; details: MAD exposure-response model, Fig. 3F
[9] = system: brain and CSF Aβ42 and Aβ40; details: dogs; ref Toyn et al., 2016; cited from earlier work
[10] = SAD panel 4, 2 hours after 40 mg famotidine
[11] = both, 300 mg, SAD panel 4, 300 mg, fasted
[12] = both, 900 mg, SAD panel 8, 900 mg, elderly

## CNc1nc(Nc2ccc(-n3cnc(C)n3)c(OC)c2)nc2c1CC[C@H]2c1ccc(F)cc1 [BMS-932481, (S)-7-(4-fluorophenyl)-N2-(3-methoxy-4-(3-methyl-1H-1,2,4-triazol-1-yl)phenyl)-N4-methyl-6,7-dihydro-5H-cyclopenta[d]pyrimidine-2,4-diamine]
[1]; 900 mg single dose, range 3.4–4.3
  higher Cmax in elderly than normal healthy young: 3.8 fold
[1]; SAD
  Between-subjects variability: 27%–83
[1]; [10]
  increase of AUC with famotidine (change in gastric pH): approximately 15%
  increase of Cmax with famotidine (change in gastric pH): 60%
[1]; both, 10 mg, SAD panel 1, 10 mg single dose
  Cmax: 11 ng/mL
[1]; both, 30 mg, SAD panel 2, 30 mg single dose
  Cmax: 49 ng/mL
[1]; [11]
  AUC(0-t): 8570 ng·h/mL
  AUC(0-inf): 8750 ng·h/mL
  Cmax: 325 ng/mL
[1]; both, 300 mg, t1/2 Mean (S.D.), SAD panel 4, 300 mg, fasted
  half-life: 20 h
[1]; [12]
  AUC(0-t): 134000 ng·h/mL
  AUC(0-inf): 156000 ng·h/mL
  Cmax: 2870 ng/mL
[1]; both, mean terminal half-life, SAD, healthy young participants
  half-life: 16 to 32 h
[1]; 900 mg, SAD panel 9, 900 mg
  AUC(0-t): 42600 ng·h/mL
  Cmax: 876 ng/mL
[1]; 900 mg, t1/2 Mean (S.D.), SAD panel 9, 900 mg
  half-life: 32 h
[1]; single dose, 10 to 1200 mg, healthy young volunteers
  dose proportionality of plasma exposure: dose proportional
[2]; SAD panel 9, 900 mg
  Tmax Median (Minimum–Maximum): 6 (4–18) h
[2]; human, oral, 900 mg
  AUC(0-t): 97 ng·h/mL
  Cmax: 6.5 ng/mL
  Kp: < 0.01
  Tmax: 6 h
[3]; MAD
  effect on CSF APL1β28 fragment: No effects
  effect on CSF Aβ14 fragment: No effects
[3]; MAD 50 mg, day 28
  Mean decrease in CSF Aβ40, change from baseline: −36%
  Mean decrease in CSF Aβ42, change from baseline: −38%
  increase of CSF Aβ37, of baseline: 292%
[3]; MAD 100 mg, day 28
  Mean decrease in CSF Aβ40, change from baseline: −44%
  Mean decrease in CSF Aβ42, change from baseline: −46%
  increase of CSF Aβ37, of baseline: 518%
[3]; MAD 200 mg, 48, 72 or 96 hours after last dose
  increase of CSF Aβ37, of baseline: 484%–545
[3]; MAD 200 mg, 96 hours after last dose
  CSF Aβ40 and Aβ42 levels four days after the last day of dosing: still significantly reduced
[3]; MAD, 50 mg
  increase of CSF Aβ38: 20%
[3]; MAD, 100 mg
  increase of CSF Aβ38: 69%
[3]; MAD, 200 mg
  increase of CSF Aβ38: 68%
[3]; MAD, especially at the 200-mg dose
  CSF Aβ42/CSF Aβ40 ratio: Trends in lowering
[3]; SAD and MAD (Supplemental Figs. 4C and 5F)
  effect on CSF AB17: slight increases
[3]; at higher dose levels
  effect on total Aβ in CSF: modest decreases
[4]; MAD 50-mg dose, up to
  decrease of plasma Aβ40 levels: 40%–50
[4]; MAD 100- and 200-mg cohorts
  plasma Aβ42 during the dosing period: below the limit of quantitation
[4]; MAD 200-mg cohort, day 35 (11 days after the last dose)
  reduction of plasma Aβ42 levels: 46%
[4]; multiple dose cohorts
  change in plasma total Aβ: No changes
[4]; multiple-dose administrations
  effect on plasma Aβ42 and Aβ40: dose-dependently decreased
[5]
  metabolizing enzyme: primarily metabolized by CYP3A4
[5]; human
  KI (inactivation): 82.5 µM
[5]; preclinical
  induction of CYP3A4 enzyme activity: weak inducer
[6]
  findings on ECG parameters: no clinical relevant findings
[6]; 10 mg
  AEs: 3 (50.0) n (%)
  Deaths: 0 n (%)
  Discontinuation due to AEs: 0 n (%)
  Drug-related AEs: 0 n (%)
  SAEs: 0 n (%)
[6]; 30 mg
  AEs: 2 (33.3) n (%)
  Deaths: 0 n (%)
  Discontinuation due to AEs: 0 n (%)
  Drug-related AEs: 0 n (%)
  SAEs: 0 n (%)
[6]; 100 mg
  AEs: 1 (16.7) n (%)
  Deaths: 0 n (%)
  Discontinuation due to AEs: 0 n (%)
  Drug-related AEs: 0 n (%)
  SAEs: 0 n (%)
[6]; 300 mg P2 (cross-over phase 2)
  AEs: 0 n (%)
  Deaths: 0 n (%)
  Discontinuation due to AEs: 0 n (%)
  Drug-related AEs: 0 n (%)
  SAEs: 0 n (%)
[6]; 300 mg P3 (cross-over phase 3)
  AEs: 1 (16.7) n (%)
  Deaths: 0 n (%)
  Discontinuation due to AEs: 0 n (%)
  Drug-related AEs: 0 n (%)
  SAEs: 0 n (%)
[6]; 300 mg P (cross-over phase 1)
  AEs: 0 n (%)
  Deaths: 0 n (%)
  Discontinuation due to AEs: 0 n (%)
  Drug-related AEs: 0 n (%)
  SAEs: 0 n (%)
[6]; 600 mg
  AEs: 0 n (%)
  Deaths: 0 n (%)
  Discontinuation due to AEs: 0 n (%)
  Drug-related AEs: 0 n (%)
  SAEs: 0 n (%)
[6]; 900 mg
  AEs: 3 (50.0) n (%)
  Deaths: 0 n (%)
  Discontinuation due to AEs: 0 n (%)
  Drug-related AEs: 1 (16.7) n (%)
  SAEs: 0 n (%)
[6]; 900 mg C (CSF panel)
  Deaths: 0 n (%)
  Discontinuation due to AEs: 0 n (%)
  Drug-related AEs: 1 (10.0) n (%)
  SAEs: 0 n (%)
[6]; 900 mg El (elderly)
  AEs: 0 n (%)
  Deaths: 0 n (%)
  Discontinuation due to AEs: 0 n (%)
  Drug-related AEs: 0 n (%)
  SAEs: 0 n (%)
[6]; 1200 mg
  AEs: 0 n (%)
  Deaths: 0 n (%)
  Discontinuation due to AEs: 0 n (%)
  Drug-related AEs: 0 n (%)
  SAEs: 0 n (%)
[6]; 10 to 1200 mg, healthy subjects
  tolerability after a single dose: generally well tolerated
[6]; all treated
  AEs: 17 (27.9) n (%)
  Deaths: 0 n (%)
  Discontinuation due to AEs: 0 n (%)
  Drug-related AEs: 2 (3.3) n (%)
  SAEs: 0 n (%)
[6]; two participants
  participants with drug-related AEs: 3.3%
[7]
  projected reduction of CSF Aβ42 from baseline: ≥ 50%
[8]
  decrease of CSF Aβ42 levels within exposures free of liver toxicity findings: ≤ 25%
[9]
  Aβ42 and Aβ40 lowering in both the brain and CSF: dose-dependent
